Experimental data from ChEMBL document CHEMBL1772956, “Synthesis and binding affinity of novel mono- and bivalent morphinan ligands for κ, μ, and δ opioid receptors” (Bioorg Med Chem, 2011).
The source made the active and inactive calls. The rule behind the calls is not given here.

What was measured:
[1] = species on record: Homo sapiens; assay: Selectivity ratio of Ki for human kappa opioid receptor over Ki for human mu opioid receptor
[2] = species on record: Homo sapiens; assay: Selectivity ratio of Ki for human kappa opioid receptor over Ki for human delta opioid receptor
[3] = target: T1, Mu-type opioid receptor (Homo sapiens, UniProt P35372); assay: biochemical; format: cell-based, CHO
[4] = target: T2, Kappa-type opioid receptor (Homo sapiens, UniProt P41145); assay: biochemical; format: cell-based, CHO
[5] = target: Delta-type opioid receptor (Homo sapiens, UniProt P41143); assay: Displacement of [3H]naltrindole from human delta-opioid receptor expressed in CHO cells after 3 hrs by scintillation counting; format: cell-based
[6] = target: T2, Kappa-type opioid receptor; assay: Agonist activity at human kappa-opioid receptor expressed in CHO cells assessed as stimulation of [35S]GTPgammaS binding after 60 mins by scintillation counting; format: functional, cell-based
Outline: (§1)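 Membranes from CHO cells stably expressing human κ or μ opioid receptor were incubated with 12 compound concentrations in 50 mM Tris-HCl pH 7.4 with 3 μM GDP, 3 mM MgCl2, 0.2 mM EGTA and 100 mM NaCl. [35S]GTPγS was 0.08 nM final, 60 min at 30°C, and 10 μM GTPγS gave nonspecific binding. Samples were filtered and counted. EC50 and Emax (% stimulation over basal) came from three experiments in triplicate.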

[7] = target: T2, Kappa-type opioid receptor; assay: Antagonist activity at human kappa-opioid receptor expressed in CHO cells assessed as inhibition of U69593-induced [35S]GTPgammaS binding after 60 mins by scintillation counting; format: functional, cell-based
[8] = target: T1, Mu-type opioid receptor; assay: Agonist activity at human mu-opioid receptor expressed in CHO cells assessed as stimulation of [35S]GTPgammaS binding after 60 mins by scintillation counting; format: functional, cell-based; outline: as §1
[9] = target: T1, Mu-type opioid receptor; assay: Antagonist activity at human mu-opioid receptor expressed in CHO cells assessed as inhibition of DAMGO-induced [35S]GTPgammaS binding after 60 mins by scintillation counting; format: functional, cell-based
Outline: (§2)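 Human μ receptor CHO membranes were incubated with 200 nM DAMGO to drive [35S]GTPγS (0.08 nM) binding, with 12 compound concentrations up to 10 μM, in Tris pH 7.4/GDP/MgCl2/EGTA/NaCl buffer, 60 min at 30°C. Nonspecific binding was with 10 μM GTPγS. Samples were filtered and counted.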

[10] = target: T2, Kappa-type opioid receptor; assay: Agonist activity at human kappa-opioid receptor expressed in CHO cells assessed as stimulation of [35S]GTPgammaS binding after 60 mins by scintillation counting relative to control; format: functional, cell-based; outline: as §1
[11] = target: T2, Kappa-type opioid receptor; assay: Antagonist activity at human kappa-opioid receptor expressed in CHO cells assessed as inhibition of U69593-induced [35S]GTPgammaS binding after 60 mins by scintillation counting relative to control; format: functional, cell-based
[12] = target: T1, Mu-type opioid receptor; assay: Agonist activity at human mu-opioid receptor expressed in CHO cells assessed as stimulation of [35S]GTPgammaS binding after 60 mins by scintillation counting relative to control; format: functional, cell-based; outline: as §1
[13] = target: T1, Mu-type opioid receptor; assay: Antagonist activity at human mu-opioid receptor expressed in CHO cells assessed as inhibition of DAMGO-induced [35S]GTPgammaS binding after 60 mins by scintillation counting relative to control; format: functional, cell-based; outline: as §2
[14] = target: T1, Mu-type opioid receptor; assay: Antagonist activity at human mu-opioid receptor expressed in CHO cells assessed as inhibition of DAMGO-induced [35S]GTPgammaS binding at 10 uM after 60 mins by scintillation counting relative to control; format: functional, cell-based; outline: as §2
[15] = target: T1, Mu-type opioid receptor; assay: Antagonist activity at human mu-opioid receptor expressed in CHO cells assessed as inhibition of DAMGO-induced [35S]GTPgammaS binding at 10 uM after 60 mins by scintillation counting; format: functional, cell-based; outline: as §2

Delta-type opioid receptor, sequence (P41143 whole entry): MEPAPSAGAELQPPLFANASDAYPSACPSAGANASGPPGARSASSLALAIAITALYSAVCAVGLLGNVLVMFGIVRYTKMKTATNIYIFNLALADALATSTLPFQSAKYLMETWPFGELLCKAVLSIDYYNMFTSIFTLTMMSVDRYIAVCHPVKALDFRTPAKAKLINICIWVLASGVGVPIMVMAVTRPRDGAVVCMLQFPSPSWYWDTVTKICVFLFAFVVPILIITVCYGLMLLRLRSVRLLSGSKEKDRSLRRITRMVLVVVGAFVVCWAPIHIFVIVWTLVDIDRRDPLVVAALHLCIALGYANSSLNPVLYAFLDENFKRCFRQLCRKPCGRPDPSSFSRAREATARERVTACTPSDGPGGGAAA
T2 sequence (P41145 whole entry): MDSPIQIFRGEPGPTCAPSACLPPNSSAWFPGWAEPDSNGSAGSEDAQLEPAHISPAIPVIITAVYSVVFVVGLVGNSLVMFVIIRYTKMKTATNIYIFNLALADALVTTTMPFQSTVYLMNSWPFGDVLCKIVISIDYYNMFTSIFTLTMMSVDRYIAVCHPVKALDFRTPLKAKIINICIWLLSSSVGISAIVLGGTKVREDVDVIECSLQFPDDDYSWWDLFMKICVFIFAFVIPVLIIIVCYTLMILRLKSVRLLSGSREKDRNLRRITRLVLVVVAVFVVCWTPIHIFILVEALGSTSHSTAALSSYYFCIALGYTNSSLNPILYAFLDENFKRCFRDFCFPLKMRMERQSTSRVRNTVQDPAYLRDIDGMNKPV
T1 sequence (P35372 whole entry): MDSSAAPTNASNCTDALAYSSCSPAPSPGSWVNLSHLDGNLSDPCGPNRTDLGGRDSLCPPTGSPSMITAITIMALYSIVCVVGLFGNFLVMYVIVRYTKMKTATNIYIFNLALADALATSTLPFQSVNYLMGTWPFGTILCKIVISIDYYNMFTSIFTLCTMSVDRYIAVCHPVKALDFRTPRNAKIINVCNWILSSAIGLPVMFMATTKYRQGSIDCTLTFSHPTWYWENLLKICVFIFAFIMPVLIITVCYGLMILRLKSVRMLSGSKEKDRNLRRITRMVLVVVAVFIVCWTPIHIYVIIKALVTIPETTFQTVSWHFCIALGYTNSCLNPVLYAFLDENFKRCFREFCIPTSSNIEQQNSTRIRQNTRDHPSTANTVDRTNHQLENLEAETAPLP

Compound: Nc1nc2cc3c(cc2s1)C[C@@H]1[C@@H]2CCCC[C@]32CCN1CC1CC1
- Ratio Ki [1]: 31
- Ratio Ki [2]: 592

Compound: O=C(CCCCCCCCC(=O)Oc1ccc2c(c1)[C@@]13CCCC[C@@]1(O)[C@@H](C2)N(CC1CCC1)CC3)Oc1ccc2c(c1)[C@@]13CCCC[C@H]1[C@@H](C2)N(CC1CCC1)CC3
- Ki [3]: 0.089 nM
- Ki [4]: 0.073 nM
- Ki [5]: 8 nM
- EC50 [6]: 0.84 nM
- IC50 ([7]; read-out: IC50): 3.7 nM
- EC50 [8]: 1.2 nM
- IC50 [9]: 3.4 nM
- Emax [10]: 100%
- Imax [11]: 23%
- Emax [12]: 46%
- Imax [13]: 50%
- Ratio Ki [1]: 1
- Ratio Ki [2]: 110

Compound: c1c2c(cc3sc(NCCCCCCCCCCNc4nc5cc6c(cc5s4)C[C@@H]4[C@@H]5CCCC[C@]65CCN4CC4CC4)nc13)C[C@@H]1[C@@H]3CCCC[C@]23CCN1CC1CC1
- Ki [3]: 2.5 nM
- Ki [4]: 0.27 nM
- Ki [5]: 39 nM
- EC50 [6]: 7.3 nM
- IC50 ([7]; cho): Not Active
- EC50 [8]: 22 nM
- IC50 [9]: 390 nM
- Emax [10]: 130%
- Imax [11]: inactive
- Emax [12]: 38%
- Imax [13]: 71%
- Ratio Ki [1]: 9
- Ratio Ki [2]: 140

Compound: O=C(CCCCCCCCC(=O)Nc1nc2cc3c(cc2s1)C[C@@H]1[C@@H]2CCCC[C@]32CCN1CC1CC1)Nc1nc2cc3c(cc2s1)C[C@@H]1[C@@H]2CCCC[C@]32CCN1CC1CC1
- Ki [3]: 8.8 nM
- Ki [4]: 0.37 nM
- Ki [5]: 170 nM
- EC50 [6]: 5.5 nM
- IC50 ([7]; cho): Not Active
- EC50 [8]: 130 nM
- Emax [10]: 130%
- Imax [11]: inactive
- Emax [12]: 25%
- inhibition [14]: 74%
- inhibition [15]: inactive
- Ratio Ki [1]: 24
- Ratio Ki [2]: 460

Compound: CO[C@@]12CCCC[C@@]13CCN(CC1CCC1)[C@@H]2Cc1ccc(OC(=O)CCCCCCCCC(=O)Oc2ccc4c(c2)[C@@]25CCCC[C@@]2(OC)[C@@H](C4)N(CC2CCC2)CC5)cc13
- Ki [3]: 0.26 nM
- Ki [4]: 0.37 nM
- Ki [5]: 13 nM
- EC50 [6]: 2.4 nM
- IC50 ([7]; read-out: IC50): 17 nM
- EC50 [8]: 1.8 nM
- IC50 [9]: 260 nM
- Emax [10]: 83%
- Imax [11]: 43%
- Emax [12]: 42%
- Imax [13]: 44%
- Ratio Ki [1]: 1
- Ratio Ki [2]: 50

Compound: CO[C@@]12CCCC[C@@]13CCN(CC1CCC1)[C@@H]2Cc1ccc(OC(=O)CCCCCCCCC(=O)OCc2ccccc2)cc13
- Ki [3]: 0.15 nM
- Ki [4]: 0.23 nM
- Ki [5]: 14 nM
- EC50 [6]: 2.1 nM
- IC50 ([7]; read-out: IC50): 6.4 nM
- EC50 [8]: 1.7 nM
- IC50 [9]: 7.6 nM
- Emax [10]: 90%
- Imax [11]: 30%
- Emax [12]: 54%
- Imax [13]: 28%
- Ratio Ki [1]: 1
- Ratio Ki [2]: 93

Compound: C=CCN1CC[C@]23c4c5ccc(OC(=O)CCCCCCCCC(=O)Oc6ccc7c(c6)[C@@]68CCCC[C@@]6(O)[C@@H](C7)N(CC6CCC6)CC8)c4O[C@H]2C(=O)CC[C@@]3(O)[C@H]1C5
- Ki [3]: 0.82 nM
- Ki [4]: 0.28 nM
- Ki [5]: 35 nM
- EC50 [6]: 12 nM
- IC50 ([7]; read-out: IC50): 49 nM
- EC50 [8]: 2 nM
- IC50 [9]: 34 nM
- Emax [10]: 74%
- Imax [11]: 35%
- Emax [12]: 19%
- Imax [13]: 73%
- Ratio Ki [1]: 3
- Ratio Ki [2]: 130

Compound: CO[C@@]12CCCC[C@@]13CCN(CC1CCC1)[C@@H]2Cc1ccc(O)cc13
- Ki [3]: 0.14 nM
- Ki [4]: 0.2 nM
- Ki [5]: 8.1 nM
- EC50 [6]: 2.8 nM
- IC50 ([7]; read-out: IC50): 22 nM
- EC50 [8]: 3.6 nM
- IC50 [9]: 9.3 nM
- Emax [10]: 90%
- Imax [11]: 37%
- Emax [12]: 50%
- Imax [13]: 50%
- Ratio Ki [1]: 1
- Ratio Ki [2]: 58

Compound: O=C(/C=C/C(=O)Oc1ccc2c(c1)[C@@]13CCCC[C@H]1[C@@H](C2)N(CC1CCC1)CC3)Oc1ccc2c(c1)[C@@]13CCCC[C@H]1[C@@H](C2)N(CC1CCC1)CC3
- Ratio Ki [1]: 3
- Ratio Ki [2]: 120

Compound: C=CCN1CC[C@]23c4c5ccc(OC(=O)CCCCCCCCC(=O)Oc6ccc7c(c6)[C@@]68CCCC[C@@]6(OC)[C@@H](C7)N(CC6CCC6)CC8)c4O[C@H]2C(=O)CC[C@@]3(O)[C@H]1C5
- Ki [3]: 0.55 nM
- Ki [4]: 0.14 nM
- Ki [5]: 39 nM
- EC50 [6]: 18 nM
- IC50 ([7]; read-out: IC50): 7.7 nM
- EC50 [8]: 10 nM
- IC50 [9]: 19 nM
- Emax [10]: 80%
- Imax [11]: 33%
- Emax [12]: 62%
- Imax [13]: 45%
- Ratio Ki [1]: 4
- Ratio Ki [2]: 280

Compound: O=C(CCCCCCCCC(=O)Oc1ccc2c(c1)[C@@]13CCCC[C@H]1[C@@H](C2)N(CC1CCC1)CC3)Oc1ccc2c(c1)[C@@]13CCCC[C@H]1[C@@H](C2)N(CC1CCC1)CC3
- Ratio Ki [1]: 2
- Ratio Ki [2]: 90
